Measurements published in ChEMBL document CHEMBL2093137, “WHO-TDR NTD Screening”.
In brackets after ≈: the same amount, converted by molar mass.

Tests used:
[1] = tested on: Trypanosoma cruzi; assay: WHO-TDR: Chagas disease; type: functional, organism-based, Homo sapiens; conditions: MRC5
Method in brief: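 Each IC50 reflects antiparasitic potency against intracellular amastigotes of Trypanosoma cruzi Tulahuen CL2 beta-galactosidase strain. These were cultured in MRC-5SV2 human lung fibroblasts and exposed to a 10,000-compound diverse Life Chemicals library screened according to published standard procedures with a reference drug as positive control.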

[2] = tested on: Plasmodium falciparum K1; assay: WHO-TDR: Malaria; type: functional, organism-based, Homo sapiens; conditions: Erythrocyte
Method in brief: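 This whole-organism screen covered 10,000 drug-likeness-filtered and reactive-group-filtered compounds from Life Chemicals. The target was the Plasmodium falciparum K1 strain in human red blood cells, and the readout was antiplasmodial IC50.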

[3] = tested on: Onchocerca ochengi; assay: (§1) WHO-TDR: Onchocerciasis; type: functional; set-up: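 at 12.5 µM on microfilariae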
Method in brief: (§2)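 Onchocerca ochengi or Onchocerca lienalis, animal pathogens used as surrogates for the human parasite, were screened as whole microfilariae against a 10,000-compound diverse library from Life Chemicals. The reported measures of activity are percent inhibition and IC50.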

[4] = WHO-TDR: Cytotoxicity; type: toxicity, cell-based; conditions: human, MRC5 cells
[5] = tested on: Leishmania infantum; assay: WHO-TDR: Leishmaniasis; type: functional, organism-based, Mus musculus; conditions: Macrophage
Method in brief: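 The screened collection came from Life Chemicals: 10,000 diverse compounds selected after filtering for drug-likeness and reactive groups. Each was tested in a whole-organism assay against Leishmania infantum MHOM/MA(BE)/67 amastigotes inside murine peritoneal macrophages, using previously published standard procedures and a reference drug as positive control. Results are IC50 values for antiparasitic potency.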

[6] = tested on: Trypanosoma brucei brucei; assay: WHO-TDR: Human African Trypanosomiasis (HAT); type: functional, organism-based; conditions: Squib-427
Method in brief: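 Screening used a 10,000-compound diverse library supplied by Life Chemicals and filtered for drug-likeness and reactive groups. Whole bloodstream-form parasites of Trypanosoma brucei Squib 427 strain were assayed according to previously published standard procedures, with reference drugs as positive controls. The reported measure is IC50, reflecting antiparasitic potency.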

[7] = tested on: Onchocerca ochengi; assay: as §1; type: functional; set-up: concentration or dose not given beside the values; method in brief: as §2; remark: listed apart in the source
[8] = tested on: Schistosoma mansoni; assay: WHO-TDR: Schistosomiasis; type: functional; set-up: concentration or dose not given beside the values
Method in brief: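 Larval and/or adult Schistosoma mansoni (Puerto Rican strain) were tested whole against 10,000 diverse compounds from Life Chemicals. The procedure was a previously published standard one, using a reference drug as positive control. Results are expressed as percent inhibition and IC50.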

IC50 [2] [µg/mL] | IC50 [5] [µg/mL] | IC50 [6] [µg/mL] | SMILES | IC50 [1] [µg/mL] | % Inhibition [3] [%] | IC50 [4] [µg/mL] | % Inhibition [7] [%] | % Inhibition [8] [%]
2.13 (≈ 5.19 µM) | > 12.3 | 2.56 (≈ 6.26 µM) | O=C(Nc1nc2c(s1)CCCC2C(=O)NCCC1=CCCCC1)c1ccccc1 (stereo unspecified) | 3.45 (≈ 8.42 µM) | 0 | > 12.3 | 100 | 0
4.63 (≈ 10.4 µM) | > 13.3 | 0.459 (≈ 1.03 µM) | O=C(Nc1ccc(F)cc1)Nc1nc(C(=O)N2CCN(c3ccccc3F)CC2)cs1 | 4.32 (≈ 9.74 µM) | 0 | 5.3 (≈ 11.9 µM) | 0 | 0
2.22 (≈ 6.46 µM) | > 10.3 | 0.333 (≈ 0.971 µM) | CC1CCN(C(C)CNC(=O)Nc2ccccc2C(F)(F)F)CC1 (stereo unspecified) | 3.39 (≈ 9.87 µM) | 0 | 7.77 (≈ 22.6 µM) | 0 | 0
0.869 (≈ 2.53 µM) | 3.33 (≈ 9.71 µM) | 0.333 (≈ 0.971 µM) | CC1CCN(C(C)CNC(=O)Nc2ccc(C(F)(F)F)cc2)CC1 (stereo unspecified) | 3.26 (≈ 9.49 µM) | 100 | 8.41 (≈ 24.5 µM) | 100 | 25
0.754 (≈ 2.13 µM) | 3.43 (≈ 9.71 µM) | 0.319 (≈ 0.902 µM) | CC(CNC(=O)Nc1ccc(Oc2ccccc2)cc1)N1CCCCC1 (stereo unspecified) | 3.98 (≈ 11.3 µM) | 75 | > 10.6 | 100 | 0
1.01 (≈ 3.26 µM) | 4.81 (≈ 15.5 µM) | 0.301 (≈ 0.971 µM) | CC1CCN(C(C)CNC(=O)Nc2cccc(Cl)c2)CC1 (stereo unspecified) | > 9.29 | 0 | > 9.29 | 50 | 0
3.19 (≈ 10.9 µM) | > 8.8 | 0.303 (≈ 1.03 µM) | CC1CCN(C(C)CNC(=O)Nc2ccc(F)cc2)CC1 (stereo unspecified) | > 8.8 | 0 | > 8.8 | 0 | 0
> 11.1 | > 11.1 | > 11.1 | CC(C)c1cc(C(=O)NCC2CCCO2)nn1-c1nc2ccccc2s1 (stereo unspecified) | > 11.1 | 0 | > 11.1 | 100 | 0
6.14 (≈ 14.6 µM) | > 12.6 | 4.13 (≈ 9.83 µM) | COc1ccc(CCC(=O)NCC(c2ccsc2)N2CCc3ccccc3C2)cc1 (stereo unspecified) | 4.15 (≈ 9.87 µM) | 0 | > 12.6 | 100 | 0
> 12.3 | > 12.3 | 4.19 (≈ 10.2 µM) | O=C(COc1ccc(F)cc1)NCC(c1ccsc1)N1CCc2ccccc2C1 (stereo unspecified) | 3.73 (≈ 9.09 µM) | 0 | > 12.3 | 100 | 0

Second part, the compound before the results:

SMILES | IC50 [2] [µg/mL] | IC50 [5] [µg/mL] | IC50 [6] [µg/mL] | IC50 [1] [µg/mL] | % Inhibition [3] [%] | IC50 [4] [µg/mL] | % Inhibition [7] [%] | % Inhibition [8] [%]
O=C(Nc1onc2c1CCC2)c1cccc(F)c1 | > 7.39 | > 7.39 | 2.42 (≈ 9.83 µM) | 2.12 (≈ 8.63 µM) | 0 | 4.88 (≈ 19.8 µM) | 100 | 0
O=C(COc1ccc(Cl)cc1Cl)Nc1onc2c1CCC2 | > 9.81 | > 9.81 | 0.334 (≈ 1.02 µM) | > 9.81 | 0 | > 9.81 | 0 | 0
O=C(Cc1cccc2ccccc12)Nc1onc2c1CCC2 | 1.69 (≈ 5.79 µM) | > 8.77 | 0.253 (≈ 0.865 µM) | 0.498 (≈ 1.7 µM) | 0 | 2.87 (≈ 9.83 µM) | 0 | 0
O=C(CS(=O)(=O)c1ccc(F)cc1)Nc1onc2c1CCC2 | 2.83 (≈ 8.72 µM) | > 9.73 | 3.19 (≈ 9.83 µM) | 1.71 (≈ 5.28 µM) | 0 | > 9.73 | 100 | 0
O=C(Nc1onc2c1CCCC2)c1cccc(Oc2ccccc2)c1 | 8.46 (≈ 25.3 µM) | > 10 | 3.25 (≈ 9.71 µM) | 4.23 (≈ 12.7 µM) | 0 | > 10 | 100 | 0
CN(C1CC1)S(=O)(=O)c1ccc(C(=O)Nc2onc3c2CCCC3)cc1 | > 11.3 | > 11.3 | 5.97 (≈ 15.9 µM) | 3.56 (≈ 9.49 µM) | 0 | > 11.3 | 100 | 0
Cc1cc(F)ccc1S(=O)(=O)Nc1ccc2c(c1)CN(C(=O)c1ccco1)CC2 | 6.28 (≈ 15.2 µM) | > 12.4 | 4.03 (≈ 9.71 µM) | 3.44 (≈ 8.3 µM) | 0 | 7.31 (≈ 17.6 µM) | 100 | 0
Cc1nn2c(=O)[nH]c(SCc3ccccn3)nc2c1-c1ccccc1 | > 10.5 | > 10.5 | > 10.5 | > 10.5 | 0 | > 10.5 | 100 | 0
O=C(Cn1c(=O)n(Cc2cccnc2)c(=O)c2ncccc21)c1ccc2c(c1)CCCC2 | 2.96 (≈ 6.93 µM) | > 12.8 | 4.14 (≈ 9.71 µM) | 3.81 (≈ 8.93 µM) | 0 | > 12.8 | 100 | 0
CCOc1ccccc1NC(=O)Cn1c(=O)n(Cc2cccs2)c(=O)c2ncccc21 | 2.95 (≈ 6.76 µM) | > 13.1 | 4.24 (≈ 9.72 µM) | > 13.1 | 0 | > 13.1 | 100 | 0
O=C(Cn1c(=O)n(Cc2cccs2)c(=O)c2ncccc21)OCc1ccccc1 | > 12.2 | > 12.2 | > 12.2 | > 12.2 | 0 | > 12.2 | 100 | 0
Cc1cc(C(=O)Nc2nc(-c3ccc4c(c3)OCCO4)cs2)n(C)n1 | > 10.7 | > 10.7 | > 10.7 | > 10.7 | 0 | > 10.7 | 100 | 0
Cc1cccc(NC(=O)Cn2nc(C(C)C)c3cnn(-c4ccccc4C)c3c2=O)c1 | > 12.5 | > 12.5 | > 12.5 | > 12.5 | 0 | > 12.5 | 100 | 0
Cc1cc(C(=O)N(CCCN(C)C)c2nc3c(C)ccc(Cl)c3s2)no1 | 3.3 (≈ 8.41 µM) | 4.17 (≈ 10.6 µM) | 0.378 (≈ 0.962 µM) | 4.14 (≈ 10.5 µM) | 0 | 5.07 (≈ 12.9 µM) | 100 | 0
O=C(CC1CCCC1)Nc1nc(CSCc2ccc(F)cc2)cs1 | 3.04 (≈ 8.35 µM) | > 10.9 | 3.5 (≈ 9.6 µM) | 2.43 (≈ 6.67 µM) | 0 | > 10.9 | 100 | 0
CN(C)C(CNS(=O)(=O)c1cc(Cl)ccc1Cl)c1ccsc1 (stereo unspecified) | 7.08 (≈ 18.7 µM) | > 11.4 | 3.82 (≈ 10.1 µM) | > 11.4 | 0 | > 11.4 | 100 | 0
Cc1ccc(Cl)c2sc(N3CCN(C)CC3)nc12 | 3.31 (≈ 11.7 µM) | > 9.55 | 3.05 (≈ 10.8 µM) | 2.38 (≈ 8.46 µM) | 0 | > 9.55 | 100 | 0
CSCc1csc(NC(=O)Cc2ccc(Cl)cc2)n1 | 5.98 (≈ 19.1 µM) | > 9.38 | 3 (≈ 9.6 µM) | 2.47 (≈ 7.91 µM) | 75 | 3.7 (≈ 11.8 µM) | 100 | 0
COc1ccccc1OCC(=O)Nc1nc(CSCc2ccc(F)cc2)cs1 | > 12.6 | > 12.6 | > 12.6 | > 12.6 | 0 | > 12.6 | 100 | 0
O=C(Nc1nc(CSCc2ccc(F)cc2)cs1)c1ccco1 | > 10.5 | > 10.5 | > 10.5 | > 10.5 | 0 | > 10.5 | 100 | 0
NC(=O)c1cc(-c2ccccc2)sc1NC(=O)C1COc2ccccc2O1 (stereo unspecified) | 5.78 (≈ 15.2 µM) | > 11.4 | 3.65 (≈ 9.6 µM) | 3.4 (≈ 8.93 µM) | 0 | 1.92 (≈ 5.04 µM) | 100 | 25
COc1ccc(S(=O)(=O)CC(=O)Nc2sc(-c3ccccc3)cc2C(N)=O)cc1 | 6.93 (≈ 16.1 µM) | > 12.9 | 4.28 (≈ 9.95 µM) | > 12.9 | 0 | > 12.9 | 100 | 0
